Laboratory results taken from ChEMBL document CHEMBL1132528, “A novel molecular design of thrombin receptor antagonist” (Bioorg Med Chem Lett, 1999).
pEC50: −log10 of the molar value. The source made the active and inactive calls. The calls are words filed in the database; no cut-off is given here. Peptide text beside a SMILES is read from it.

Columns and labels:
Homo sapiens [1] = organism: Homo sapiens; experiment: Platelet aggregation activity of the compound; IA means inactive; format: functional, organism-based
Method in brief: (§1)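 Human platelet-rich plasma from healthy donors who had taken no medication for the previous two weeks. Synthetic peptides were added directly and scored for their ability to induce platelet aggregation.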

[2] = target: T1, Proteinase-activated receptor 1 (Homo sapiens) (UniProt P25116); experiment: Thrombin receptor antagonistic activity was evaluated by the inhibition of platelet aggregation induced by the agonist SFLLRNP; IA means inactive; format: functional
T1 sequence (whole entry): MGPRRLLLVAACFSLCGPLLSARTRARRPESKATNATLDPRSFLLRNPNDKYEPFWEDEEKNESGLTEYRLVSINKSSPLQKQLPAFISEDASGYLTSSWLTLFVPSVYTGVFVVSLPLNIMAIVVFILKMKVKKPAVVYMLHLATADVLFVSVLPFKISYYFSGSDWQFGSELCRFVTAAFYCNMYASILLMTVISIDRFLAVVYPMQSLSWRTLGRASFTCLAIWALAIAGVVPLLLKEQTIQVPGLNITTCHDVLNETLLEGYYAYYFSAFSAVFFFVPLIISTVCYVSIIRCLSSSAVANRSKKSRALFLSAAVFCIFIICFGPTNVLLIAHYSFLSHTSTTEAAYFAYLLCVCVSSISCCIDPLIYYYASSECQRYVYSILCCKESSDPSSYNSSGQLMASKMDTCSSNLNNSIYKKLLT
Method in brief: (§2)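 Human platelet-rich plasma from drug-free healthy donors. Test peptide (e.g. 100 μM) was incubated in the plasma for 3 min, then SFLLRNP agonist was added to induce aggregation. Inhibition of aggregation was measured; IC50 came from dose-dependent inhibition.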

Homo sapiens [3] = organism: Homo sapiens; experiment: Platelet aggregation activity of the compound; format: functional, organism-based; method in brief: as §1
[4] = target: T1, Proteinase-activated receptor 1 (Homo sapiens); experiment: Thrombin receptor antagonistic activity was evaluated by the inhibition of platelet aggregation induced by the agonist SFLLRNP; format: functional; design: scale not given: the % may be the effect or the level left; method in brief: as §2

SMILES | EC50 (Homo sapiens [1]) | Activity [2] | pEC50 (Homo sapiens [3]) | Activity [4]
CC(C)C[C@H](NC(=O)[C@H](CC(C)C)NC(=O)[C@H](Cc1ccccc1)NC(=O)[C@@H](N)CO)C(=O)N[C@@H](CC(=O)O)C(=O)N[C@@H](CC(N)=O)C(=O)N1CCC[C@H]1C(=O)O (H-SFLLDNP-OH) | Not Active | inactive |  | 
CC(C)C[C@H](NC(=O)[C@H](Cc1ccccc1)NC(=O)[C@@H](N)CO)C(=O)N[C@@H](CC(=O)O)C(=O)N[C@@H](CCCN=C(N)N)C(=O)N[C@@H](CC(N)=O)C(=O)N1CCC[C@H]1C(=O)O (H-SFLDRNP-OH) | Not Active | inactive |  | 
CC(C)C[C@H](NC(=O)[C@H](CC(C)C)NC(=O)[C@H](CC(=O)O)NC(=O)[C@@H](N)CO)C(=O)N[C@@H](CCCN=C(N)N)C(=O)N[C@@H](CC(N)=O)C(=O)N1CCC[C@H]1C(=O)O (H-SDLLRNP-OH) | Not Active | inactive |  | 
CC(C)C[C@H](NC(=O)[C@H](CC(C)C)NC(=O)[C@H](Cc1ccccc1)NC(=O)[C@@H](N)CO)C(=O)N[C@@H](CCCN=C(N)N)C(=O)N[C@@H](CC(N)=O)C(=O)N1CCC[C@H]1C(=O)O (H-SFLLRNP-OH) |  | inactive | 5.37 | 
CC(C)C[C@H](NC(=O)[C@H](CC(C)C)NC(=O)[C@H](Cc1ccccc1)NC(=O)[C@@H](N)CO)C(=O)N[C@@H](CCCN=C(N)N)C(=O)N[C@@H](CC(N)=O)C(=O)N[C@@H](CC(=O)O)C(=O)O (H-SFLLRND-OH) |  | inactive | 5.37 | 
CC(C)C[C@H](NC(=O)[C@H](CC(C)C)NC(=O)[C@H](Cc1ccccc1)NC(=O)[C@@H](N)CO)C(=O)N[C@@H](CCCN=C(N)N)C(=O)N[C@@H](CC(=O)O)C(=O)N1CCC[C@H]1C(=O)O (H-SFLLRDP-OH) |  | inactive | 5.36 | 
CC(C)C[C@H](NC(=O)[C@H](CC(=O)O)NC(=O)[C@H](Cc1ccccc1)NC(=O)[C@@H](N)CO)C(=O)N[C@@H](CCCN=C(N)N)C(=O)N[C@@H](CC(N)=O)C(=O)N1CCC[C@H]1C(=O)O (H-SFDLRNP-OH) | Not Active |  |  | 19%
CC(C)C[C@H](NC(=O)[C@H](CC(C)C)NC(=O)[C@H](Cc1ccccc1)NC(=O)[C@@H](N)CC(=O)O)C(=O)N[C@@H](CCCN=C(N)N)C(=O)N[C@@H](CC(N)=O)C(=O)N1CCC[C@H]1C(=O)O (H-DFLLRNP-OH) | Not Active | inactive |  | 
